The subject of assay [1] is MCF7. The experiment in a line: Cytotoxicity against human MCF7 cells assessed as cell viability at 30 uM after 48 hrs by trypan blue staining-based assay. It is filed as functional. A digest of the protocol:
(§1)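 Indolizidinone series: MCF-7 grown in DMEM phenol red and SHSY-5Y in DMEM/F12 Ham's, each with 10% FBS, at 37 °C under 5% CO2 to 80% confluence. About 10 × 10⁶ cells were seeded, grown 24 h, then exposed 24 or 48 h to vehicle (0.05% DMSO) or increasing compound concentrations in DMSO. Viable cells were counted by trypan blue staining on a Vi-Cell-XR analyzer.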

Assay [2] has as its system SH-SY5Y. The assay is described as follows: Cytotoxicity against human SH-SY5Y cells assessed as cell viability at 30 uM after 48 hrs by trypan blue staining-based assay. The format is functional. The procedure, abridged: as §1
The test system of assay [3] is SH-SY5Y. The assay is described as follows: Cytotoxicity against human SH-SY5Y cells assessed as cell mortality at 30 uM after 48 hrs by trypan blue exclusion assay. It is filed as functional, cell-based. A digest of the protocol:
(§2)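 Pyrrolidine series: MCF-7 in DMEM and SHSY-5Y in DMEM/F12 with 10% FBS, grown to 70% confluence. Compounds in DMSO (0.05%) were added at 10 µM for 24 h or 30 µM for 48 h, with DMSO (0.05%) vehicle controls for the same period. Mortality was derived from trypan blue counts. Data are mean ± SEM of 5-6 assays, analysed by one-way ANOVA followed by Student's t test versus vehicle.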

The subject of assay [4] is SH-SY5Y. The experiment in a line: Cytotoxicity against human SH-SY5Y cells assessed as cell mortality at 10 uM after 24 hrs by trypan blue exclusion assay. The format is functional, cell-based. A digest of the protocol: as §2
Assay [5] concerns MCF7. The experiment in a line: Cytotoxicity against human MCF7 cells assessed as cell mortality at 10 uM after 24 hrs by trypan blue exclusion assay. The format is functional, cell-based. A digest of the protocol: as §2
Assay [6] deals with MCF7. The assay is described as follows: Cytotoxicity against human MCF7 cells assessed as cell mortality at 30 uM after 48 hrs by trypan blue exclusion assay relative to control. It is filed as functional. The procedure, abridged:
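MCF-7 cells were cultured in DMEM + 10% FBS to 70% confluence. Compound was dissolved in DMSO (0.05%) and added to the medium for 48 h. Controls received 0.05% DMSO for the same period. Total cells, viable cells and mortality were calculated per compound and dose. Results are given as mean ± SEM of 5–6 assays, analysed by one-way ANOVA then Student's t test.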

Assay [7] deals with MCF7. The assay is described as follows: Cytotoxicity against human MCF7 cells after 24 to 48 hrs by trypan blue exclusion assay. It is filed as functional, cell-based. The procedure, abridged:
as §1

Assay [8] has as its system SH-SY5Y. The assay is described as follows: Cytotoxicity against human SH-SY5Y cells after 24 to 48 hrs by trypan blue exclusion assay. The format is functional, cell-based. A digest of the protocol: as §1
Assay [9] deals with MCF7. The experiment in a line: Cytotoxicity against human MCF7 cells assessed as change in cell morphology at 30 uM after 48 hrs. The format is functional, cell-based. A digest of the protocol: (§3)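 Cells were treated at 30 µM (0.05% DMSO vehicle controls) and examined microscopically over time, from 6 h up to 48 h. Changes scored were cell and nuclear volume, nucleolar refringency and cytoplasm vacuolization, compared with vehicle-treated cells.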

For assay [10], the system named is SH-SY5Y. The experiment in a line: Cytotoxicity against human SH-SY5Y cells assessed as change in cell morphology at 30 uM after 48 hrs. It is filed as functional, cell-based. The procedure, abridged:
as §3

Assay [11] concerns MCF7. The assay is described as follows: Cytotoxicity against human MCF7 cells assessed as cell death at 30 uM after 48 hrs by trypan blue staining-based assay relative to control. It is filed as functional. The procedure, abridged:
(§4)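 Cells grown at 37 °C, 5% CO2 to 80% confluence: MCF-7 in phenol red DMEM + 10% FBS, SH-SY5Y in DMEM/F12 Ham's + 10% FBS. About 10 × 10⁶ cells were seeded and grown 24 h, then exposed 48 h to compound in […] or to vehicle (0.05% DMSO). Viable cells were counted by trypan blue staining on an automated analyzer. Compared with vehicle.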

A short description of assay [12]: Cytotoxicity against human SH-SY5Y cells assessed as cell death at 30 uM after 48 hrs by trypan blue staining-based assay relative to control. The format is functional. The procedure, abridged: as §4
In assay [13] the test system is MCF7. The experiment in a line: Cytotoxicity against human MCF7 cells assessed as cytoplasm vacuolization at 30 uM. The format is functional, cell-based. To be noted: TDE = time-dependent effect. A digest of the protocol: as §3
Assay [14] concerns MCF7. The experiment in a line: Cytotoxicity against human MCF7 cells assessed as increase in nuclear volume at 30 uM. It is filed as functional, cell-based. To be noted: TDE = time-dependent effect. The procedure, abridged: as §3
Assay [15] relates to MCF7. The experiment in a line: Cytotoxicity against human MCF7 cells assessed as nucleolar refringency at 30 uM. It is filed as functional, cell-based. To be noted: TDE = time-dependent effect. The procedure, abridged: as §3
For assay [16], the system named is MCF7. The assay is described as follows: Cytotoxicity against human MCF7 cells assessed as increase in cellular volume at 30 uM. It is filed as functional, cell-based. To be noted: TDE = time-dependent effect. A digest of the protocol:
as §3

Active and inactive are the calls of the source. The calls are words filed in the database; no cut-off is given here.

On to `O=C1C(c2ccccc2)=C(c2ccc(Br)cc2)C[C@H]2C[C@@H](O)CN12`, for which the outcome with MCF7 [1] was Active.

Take `O=C1C(c2ccccc2)=C(c2ccc(Br)cc2)C[C@@H]2C[C@@H](O)CN12`: the outcome in the assay with SH-SY5Y [2] and in the assay with MCF7 [1] was Active.

Take `Cn1cccc1C1=C(c2ccccc2)C(=O)N2C[C@H](O)C[C@@H]2C1`: the outcome in the assay on SH-SY5Y [2] and with MCF7 [1] was Active.

Turning to `O=C(CC1C[C@@H](O)CN1C(=O)Cc1ccccc1)c1ccc(Br)cc1` (stereo not given in full), the result with SH-SY5Y [3], with SH-SY5Y [4], in the assay with MCF7 [5] and in the assay with MCF7 [6] was Active.

`O=C1C(c2ccccc2)=C(c2ccccc2)C[C@H]2C[C@@H](O)CN12`: the outcome with MCF7 [1] was Active.

For `Cn1cccc1C(=O)CC1C[C@@H](O)CN1C(=O)Cc1ccccc1` (stereo not given in full), the outcome in the assay with SH-SY5Y [3], with SH-SY5Y [4], with MCF7 [5] and with MCF7 [6] was Active.

In the case of `COc1ccc(C2=C(c3ccccc3)C(=O)N3C[C@H](O)C[C@H]3C2)cc1`, the outcome with SH-SY5Y [2] and with MCF7 [1] was Active.

`O=C(C[C@@H]1C[C@@H](O)CN1C(=O)Cc1ccccc1)c1ccco1`: the Activity result with MCF7 [7] and with SH-SY5Y [8] was “Dose-dependent effect” throughout.

Consider `O=C1C(c2ccccc2)=C(c2ccc(-c3ccccc3)cc2)C[C@@H]2C[C@@H](O)CN12`, for which the outcome with SH-SY5Y [2] and in the assay on MCF7 [1] was Active.

As to `O=C1C(c2ccccc2)=C(c2ccc(-c3ccccc3)cc2)C[C@H]2C[C@@H](O)CN12`, the result with MCF7 [9], in the assay on SH-SY5Y [10], in the assay with SH-SY5Y [2] and with MCF7 [1] was Active. Besides, the Activity (with MCF7 [11]; in assay [12]) was 80% in each case.

On to `O=C(C[C@H]1C[C@@H](O)CN1C(=O)Cc1ccccc1)c1ccco1`, for which the outcome in the assay with SH-SY5Y [3], in the assay on SH-SY5Y [4], with MCF7 [5] and in the assay on MCF7 [6] was Active.

`O=C1C(c2ccccc2)=C(c2ccccc2)C[C@@H]2C[C@@H](O)CN12`: in the assay with MCF7 [1], the outcome was Active.

`O=C1C(c2ccccc2)=C(c2ccco2)C[C@H]2C[C@@H](O)CN12`: in the assay on MCF7 [1], the outcome was Active.

In the case of `O=C(C[C@@H]1C[C@@H](O)CN1C(=O)Cc1ccccc1)c1ccc(-c2ccccc2)cc1`, the outcome in the assay on MCF7 [5] was Active. The values for the Activity result in the assay with MCF7 [6], in the assay with MCF7 [7] and in the assay on SH-SY5Y [8] were “>=80%”, “Dose-dependent effect” and “Dose-dependent effect”, respectively.

As for `O=C1C(c2ccccc2)=C(c2ccco2)C[C@@H]2C[C@@H](O)CN12`, the outcome with SH-SY5Y [2] and in the assay on MCF7 [1] was Active.

Consider `O=C(CC1C[C@@H](O)CN1C(=O)Cc1ccccc1)c1ccco1` (stereo not given in full), for which the result with SH-SY5Y [3], in the assay on SH-SY5Y [4], in the assay on MCF7 [5] and with MCF7 [6] was Active.

With `Cn1cccc1C(=O)C[C@@H]1C[C@@H](O)CN1C(=O)Cc1ccccc1`, the result in the assay with SH-SY5Y [3], in the assay with SH-SY5Y [4], with MCF7 [5] and in the assay with MCF7 [6] was Active.

Consider `COc1ccc(C(=O)CC2C[C@@H](O)CN2C(=O)Cc2ccccc2)cc1` (stereo not given in full), for which the result with SH-SY5Y [3], with SH-SY5Y [4], in the assay on MCF7 [5] and in the assay on MCF7 [6] was Active.

In the case of `O=C(C[C@H]1C[C@@H](O)CN1C(=O)Cc1ccccc1)c1ccc(-c2ccccc2)cc1`, the Activity entry is “tde” in the assay on MCF7 [13]; “tde” with MCF7 [14]; “tde” in the assay with MCF7 [15]; “tde” with MCF7 [16]; “>=80%” in the assay with MCF7 [6]; “Dose-dependent effect” with MCF7 [7]. In addition, the Activity entry in the assay with SH-SY5Y [8] was “Dose-dependent effect”. Besides, the result with MCF7 [5] and with SH-SY5Y [10] was Active.

On to `COc1ccc(C2=C(c3ccccc3)C(=O)N3C[C@H](O)C[C@@H]3C2)cc1`, for which, in the assay with MCF7 [1], the outcome was Active.

As to `Cn1cccc1C1=C(c2ccccc2)C(=O)N2C[C@H](O)C[C@H]2C1`, the outcome in the assay with SH-SY5Y [2] and in the assay with MCF7 [1] was Active.

With `O=C1C(c2ccccc2)=C(c2ccc3ccccc3c2)C[C@@H]2C[C@@H](O)CN12`, the outcome in the assay with SH-SY5Y [2] and in the assay on MCF7 [1] was Active.

As to `O=C1C(c2ccccc2)=C(c2ccc3ccccc3c2)C[C@H]2C[C@@H](O)CN12`, the outcome in the assay on MCF7 [1] was Active.

The values are drawn from ChEMBL document CHEMBL2407002, “Simplification of antitumoral phenanthroindolizidine alkaloids: short synthesis of cytotoxic indolizidinone and pyrrolidine analogs” (2013).
